Measured values from ChEMBL document CHEMBL5038580 (J Med Chem, 2022).
Residues, ends and D or L forms follow the SMILES beside them.

Columns and labels:
SARS-CoV-2 [1] = test: Antiviral activity against SARS-CoV-2 assessed as inhibition of viral infection in 293T/ACE2 cells preincubated for 30 min followed by cells addition for 12 hrs and complete medium replacement and measured after 48 hrs by luciferase assay; assay type: functional, organism-based; conditions: Severe acute respiratory syndrome coronavirus 2, 293T/ACE2
Outline: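 ACE2-293T cells (10^4/well) were plated 12 h before infection. Pseudovirus was mixed with peptides serially diluted in FBS-free DMEM for 30 min at 37 °C and added to the cells. After 12 h the medium was replaced with complete medium and cells were incubated 48 h more. Luciferase activity was read.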

SARS-CoV-2 [2] = test: Antiviral activity against SARS-CoV-2 assessed as inhibition of viral infection in Caco-2 cells preincubated for 30 min followed by cells addition for 12 hrs and complete medium replacement and measured after 48 hrs by luciferase assay; assay type: functional, organism-based; conditions: Severe acute respiratory syndrome coronavirus 2, Caco-2

`CC[C@H](C)[C@H](NC(C)=O)C(=O)N[C@@H](CCC(=O)O)C(=O)N[C@@H](CCC(=O)O)C(=O)N[C@H](C(=O)N[C@H](C(=O)N[C@@H](CCCCN)C(=O)N[C@@H](CCCCN)C(=O)N[C@H](C(=O)N[C@@H](Cc1c[nH]cn1)C(=O)N[C@@H](Cc1c[nH]cn1)C(=O)N[C@H](C(=O)N[C@@H](CCC(=O)O)C(=O)N[C@@H](CCCNC(=N)N)C(=O)N[C@@H](C)C(=O)N[C@H](C(=O)N[C@@H](CCC(=O)O)C(=O)N[C@@H](C)C(=O)N[C@@H](CCC(N)=O)C(=O)N[C@@H](CCC(N)=O)C(=O)N[C@@H](CCCCN)C(=O)N[C@@H](CC(C)C)C(=O)N[C@@H](CC(C)C)C(=O)N[C@@H](CCC(N)=O)C(=O)N[C@@H](CC(C)C)C(=O)N[C@H](C(=O)N[C@H](C(=O)N[C@@H](Cc1c[nH]c2ccccc12)C(=O)NCC(=O)N[C@H](C(=O)N[C@@H](CCCCN)C(=O)N[C@@H](CCC(N)=O)C(=O)N[C@@H](CC(C)C)C(=O)N[C@@H](CCC(N)=O)C(=O)N[C@@H](C)C(=O)N[C@@H](CCCNC(=N)N)C(=O)N[C@H](C(=O)N[C@@H](CC(C)C)C(N)=O)[C@@H](C)CC)[C@@H](C)CC)C(C)C)[C@@H](C)O)[C@@H](C)CC)[C@@H](C)CC)[C@@H](C)CC)C(C)C)[C@@H](C)CC` (Ac-IEEIVKKIHHIERAIEAQQKLLQLTVWGIKQLQARIL-NH2) showed an IC50 (SARS-CoV-2 [1]) of over 20 µM and an IC50 (SARS-CoV-2 [2]) of over 20 µM.
